# Source: ChEMBL document CHEMBL4513216, “Probing the Open Global Health Chemical Diversity Library for Multistage-Active Starting Points for Next-Generation Antimalarials” (ACS Infect Dis, 2020)
# Assay: Toxicity liver stage against HepG2, at 10uM
# Format: cell-based
# Design: test concentration 10 uM, cell line HepG2-A16-CD81EGFP
# Conditions: human, HepG2-A16-CD81EGFP cells; read-out: INHIBITION
# How it was run: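 Uninfected HepG2-A16-CD81EGFP cells, 3 × 10^3 per well, 1536-well, plated on prespotted compound at 10 μM final, parasite-free screening media added to match infected plates; puromycin 10 μM positive, DMSO 0.5% negative; run in parallel with 48 h PbLuc assay at 37 °C, 5% CO2; viability by CellTiter-Glo luminescence, normalized to controls.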
row,Structure (SMILES),cytotoxicity at 10 µM [%]
1,CC(C)(C)OC(=O)Cn1cccc(S(=O)(=O)N2CCCC2)c1=O,5.54
2,COC1(CNC(=O)c2ccc3nsnc3c2)CCSC1 (configuration not stated),-1.36
3,Cc1ccc(CN2C[C@H](N(C)Cc3cncnc3)[C@H]3OCCC[C@H]32)o1,-149
4,CC(=O)N1CC(=O)N(c2ccsc2)CC12CCN(Cc1ccoc1)C2 (configuration not stated),5.56
5,O=C(c1cccs1)N1CCCn2c(nc(CN3CCCC3)cc2=O)C1,-3.32
6,Cc1ccc(N2CCCc3sc(C(=O)NCCO)nc32)nn1,13.3
7,COC[C@@]12CCO[C@@H]1CCN(C(=O)COc1ccc(C)cc1)C2,1.39
8,Cc1nc(CN2CC3(CCN(c4nccs4)C3)CC2=O)cs1 (configuration not stated),-0.646
9,Cc1ccc2c(ccn2CCC(=O)NC[C@@H]2CCCN3CCCC[C@H]23)c1,2.29
10,CC1=Nc2c(c(=O)[nH]n2C(C)C)C(c2ccc(F)c(F)c2)S1 (configuration not stated),-5
11,COc1ccc(S(=O)(=O)N2CCC(S(C)(=O)=O)CC2)cc1C,2.4
12,CCCC(=O)N1CCCC1(C)c1nc(C)no1 (configuration not stated),0.79
13,CNC(=O)C1CN(Cc2cc(C)on2)CCN(C2CCOCC2)C1 (configuration not stated),9.81
14,CNC(=O)c1ccc(C2CN(CC(=O)N(C)C)CCO2)nc1 (configuration not stated),7.15
15,Cc1ccn(CCNC(=O)C2(C)CC(c3ccccc3)=NO2)n1 (configuration not stated),8.46
16,COCCN1CCCC1(C)c1nc(C)cc(N)n1 (configuration not stated),-3.73
17,O=C(c1ccco1)N(c1ccc(F)cn1)C1CCOCC1,-19.8
18,Cc1nc(CN(C)C(=O)Nc2cccc(COC(C)C)c2C)no1,3.95
19,CCc1ccc(C(=O)NC[C@H]2CCCN2C(=O)c2ccc(CC)o2)o1,-5.54
20,c1ccc(-c2nc(SCc3nnc(C4CC4)o3)n[nH]2)nc1,-1.78
21,CN(C)CCn1cc(NC(=O)NC(C)(C)c2nccs2)cn1,-2.85

row,Structure (SMILES),cytotoxicity at 10 µM [%]
1,N#CC(NC(=O)CC(F)(F)F)c1ccsc1 (configuration not stated),7.61
2,O=C(NC1CC1)c1cc(Cl)ccc1-n1cnnn1,3.73
3,NC(=O)C1CCN(c2ccc3cc(Br)ccc3n2)C1 (configuration not stated),7.87
4,COc1c(CNCc2ccccc2Cn2cncn2)c(C)nn1C,1.56
5,CCc1ccc(C(=O)N(CC(F)(F)F)C2CCCOC2)o1 (configuration not stated),-7.59
6,Cc1nccn1C1CCCN(C(=O)c2cnn(C)c2C2CC2)C1 (configuration not stated),-5.92
7,Cc1ccc(CCNC(=O)N2CCC(Cc3cnn(C)c3)C2)cn1 (configuration not stated),3.71
8,CC(C)(C)CCNC(=O)c1ccc(Cl)c(NS(C)(=O)=O)c1,-3.85
9,COCC(C)(C#N)NC(=O)COc1ccccc1Br (configuration not stated),5.67
10,COCCN1CCN(CC(=O)N(C)Cc2ccc(C)o2)CC1C (configuration not stated),-127
11,O=C(COCC1CC1)NCC(c1ccccc1)N1CCc2sccc2C1 (configuration not stated),16.6
12,CCc1nc(CC(=O)N2CCC(C(=O)N3CCCC3)CC2)cs1,-2.71
13,COC(=O)N1CCCC(C(=O)N2CCCCC2)C1 (configuration not stated),-8.58
14,COc1ccc(C(C#N)NC(=O)CC2=CCCCC2)c(OC)c1 (configuration not stated),10.7
15,CC(=O)N1CCCN(C(=O)NCCCc2cn[nH]c2C)CC1,-9.67
16,Cc1ccccc1-c1cc(NC(=O)Cn2ccccc2=O)n(C)n1,3.8
17,CC(C)(C)OC(=O)NC1(c2noc(-c3ccco3)n2)CCC1,-0.657
18,CC(C)OCCOCC(O)CN(C)C(=O)Nc1ccc(F)cc1Cl (configuration not stated),10.7
19,CC1COCCN1C(=O)NCCn1ccnc1 (configuration not stated),-50.4
20,O=C(NC1CCN(c2ncccc2F)C1)c1cccc(-n2ccnc2)c1 (configuration not stated),9.49
21,CCSCCC(=O)Nc1ncn(CC(=O)NCc2ccccc2)n1,20

row,Structure (SMILES),cytotoxicity at 10 µM [%]
1,CN(C)CCn1c(=O)oc2ccc(NC(=O)CC(C)(C)C)cc21,-2.28
2,CCN(C)c1ccc(C(=O)N(CCOC)Cc2ccccn2)cc1,-3.96
3,CN(C)c1ccc(C(=O)NCC2(O)CCOCC2)cc1,-3.34
4,CC(NC(=O)C1=NN(C)C(=O)CC1)c1ccc(Cl)cc1Cl (configuration not stated),-10.4
5,CCc1ccc(CNC(=O)NC(C)CN2CCOCC2)s1 (configuration not stated),-1.84
6,NC(=O)c1ccc(CN2CCCC(N3CCCC3)C2)cc1 (configuration not stated),-3.63
7,CSc1cccc(NC(=O)N2CCC3(CCC(=O)N(C4CC4)C3)CC2)c1,9.27
8,Cc1c[nH]c(CN2CCOC(c3ccc(F)cc3)C2)c(C)c1=O (configuration not stated),-1.82
9,CN1CCCN(C[C@@H]2CN(C(=O)CCc3cn[nH]c3)C[C@@H]2CO)CC1,2.72
10,COc1ccc2c(c1)OCC(CNC(=O)c1cc[nH]c1C)C2 (configuration not stated),3.34
11,Cc1cnc(CNC(=O)C2CCOc3ccccc3C2)cn1 (configuration not stated),-2.21
12,CCc1ccc(CNC[C@H]2C[C@@H](CO)N(C)[C@H]2c2ccccc2F)o1,-3.09
13,CN1CCCCC1CCC(=O)NCCCn1ncc2ccccc21 (configuration not stated),-13.3
14,CC(C)(C)c1ncc2c(n1)CN(C(=O)c1ccc(-n3cnnn3)cc1)C2,-1.98
15,CCCc1n[nH]cc1C(=O)NCC1COc2cc(OC)ccc2C1 (configuration not stated),-0.506
16,Cc1nc(CCNC(=O)C2CCN(C(C)C)CC2)sc1Cl,-8.06
17,O=C(NC1CCCN(CCc2ccccc2)C1)c1ccccn1 (configuration not stated),-5.42
18,CC(=O)NCCNC(=O)c1cc(COc2ccccc2)[nH]n1,-1.32
19,CN(C)CCO[C@H]1C[C@@H](O)C12CCN(c1nccc3ccccc13)CC2,2.2
20,CCOCC(=O)N1CCC(c2nccn2CC2CC2)CC1,-7.18
21,CC(=O)NC1CCN(c2cc(-c3ccccc3)nc3c(C)c(C)nn23)C1 (configuration not stated),-3.98

row,Structure (SMILES),cytotoxicity at 10 µM [%]
1,CCOc1cc(C(=O)NS(=O)(=O)c2cccc(C#N)c2)ccc1OC,-6.69
2,COc1cccc(NC(=O)NCC(O)c2ccc(F)cc2F)c1 (configuration not stated),-1.43
3,Cc1nc(C)n(CC2CCCN(CCC(=O)Nc3cc(C)on3)C2)n1 (configuration not stated),-1.68
4,N#Cc1ccc(CC(=O)N2CCC(Nc3cccnn3)CC2)cc1,-4.11
5,Cc1cccc(CC(=O)NCCCOC(C)C)c1,-2.25
6,CC(C)(O)CN1CCN(C(=O)c2cccnc2O)CC1,-21.7
7,O=C1CCc2cc(C(=O)NCc3ccc(-n4cncn4)nc3)ccc2N1,-11.5
8,Cc1ccc(C(=O)N2CCc3c(CNS(C)(=O)=O)cncc3C2)o1,-11.3
9,O=C(CCc1cccc(C2CCNCC2)n1)N1CCCCC1,-4.78
10,O=C(C1CCOCC1)N1CCc2ncc(CN3CCOCC3)n2CC1,-79.6
11,CN(C)Cc1nnc2n1CCN(c1cnccn1)CC2,-10.8
12,CN(C)C[C@@H]1CCC[C@@H]2CN(c3nccc(C(F)(F)F)n3)C[C@@H]21,-2.75
13,CC(=O)N1C[C@H]2CCCN(Cc3ccc(C)o3)[C@H]2C1,-1.36
14,CCC1=N[C@@]2(CC[C@@H]3CN(CC(=O)N(C)C)C[C@@H]32)C(=O)N1CC1CC1,-3.5
15,O=C(NC1CC1)N1Cc2[nH]nc(COc3cccnc3)c2C1,4.77
16,Cc1cccc(CN2CCC3(CCCN(C(=O)N(C)C)C3)C2=O)n1 (configuration not stated),1.44
17,COCC(=O)N1C[C@H]2CCCC(OCc3cccnc3)[C@H]2C1 (some centres not stated),-5.67
18,CCNc1c(NC(=O)C(C)(C)C)c(=O)oc2ccccc12,-1.97
19,CN1CC2(CCC(C(=O)N3CCOCC3)CC2)Oc2ccccc2C1=O (configuration not stated),5.91
